The text below walks through data of ChEMBL document CHEMBL1149332, “Synthesis of benzoylpyrimidines as antagonists of the corticotropin-releasing factor-1 receptor” (Bioorg Med Chem Lett, 2004).

What is called IC50 is the concentration that gives 50% inhibition. A higher IC50 goes with weaker potency in that assay. The term Ki denotes a dissociation constant, usually derived from enzyme kinetics or from competition with a known ligand.

For the first assay, the target named is T1, Corticotropin-releasing factor receptor 1 (Homo sapiens, UniProt P34998).
T1 sequence (P34998 whole entry): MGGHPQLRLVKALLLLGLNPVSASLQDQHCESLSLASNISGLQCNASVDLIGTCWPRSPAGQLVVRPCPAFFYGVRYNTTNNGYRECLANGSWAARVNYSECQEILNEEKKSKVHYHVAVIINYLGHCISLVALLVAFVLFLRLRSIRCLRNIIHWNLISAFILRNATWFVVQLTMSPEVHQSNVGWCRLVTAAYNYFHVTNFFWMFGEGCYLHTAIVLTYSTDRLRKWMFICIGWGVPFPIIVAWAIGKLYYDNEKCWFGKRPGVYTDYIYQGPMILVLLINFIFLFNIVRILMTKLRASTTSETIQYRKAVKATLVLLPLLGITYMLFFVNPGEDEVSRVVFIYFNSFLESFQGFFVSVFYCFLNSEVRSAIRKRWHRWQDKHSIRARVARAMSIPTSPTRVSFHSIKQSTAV
Kind of assay: Inhibition of CRF-stimulated cAMP production in cells expressing CRF1 receptor.
Conditions: not given
Summed up: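 CHO cells expressing the CRF1 receptor; antagonism of CRF-stimulated cAMP production measured over a range of compound concentrations, with IC50 taken from the concentration-response.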
On the technique in general: Cyclic AMP is a second messenger, typically raised through Gs and lowered through Gi signalling.
For the compound `CCCN(CC1CC1)c1nc(C)nc(C(=O)c2c(C)cc(C)cc2C)c1C`, the IC50 worked out at 1200 nM.

`CCCN(CC1CC1)c1nc(C)nc(C(=O)c2c(OC)cc(OC)cc2OC)c1C` registered an IC50 of 1000 nM.

In the next assay the target is Corticotropin releasing factor receptor (Rattus norvegicus, UniProt P47866+P35353). Kind of assay: Inhibition of CRF-stimulated ACTH release in primary rat anterior pituitary cells. The class given is functional, cell-based. The settings on record: pituitary gland cell.
In turn, `CCCN(CC1CC1)c1nc(C)nc(C(=O)c2c(C)cc(C)cc2C)c1C` showed an IC50 of 980 nM.

In a further assay the target is T1, Corticotropin-releasing factor receptor 1. Kind of assay: Binding affinity for recombinant human CRF1 receptor.
Conditions: not given
As to `CCCN(CC1CC1)c1cc(C(=O)c2c(C)c(C)c(C)c(C)c2C)nc(C)n1`, the Ki was more than 10000 nM.

Turning to `CCC(CC)Nc1nc(C)nc(C(=O)c2c(C)cc(C)cc2C)c1C`, the inhibition constant Ki stood at 220 nM.

On to `CCCN(CC1CC1)c1nc(C)nc(C(=O)c2c(C)cc(C)cc2C)c1C`, for which the Ki worked out at 15 nM.

Consider `Cc1cc(C)c(C(=O)c2nc(C)nc(N3CCCC3)c2C)c(C)c1`, for which the inhibitory constant (Ki) was more than 10000 nM.

As for `CCCN(CC1CC1)c1cc(C)nc(C(=O)c2c(OC)cc(OC)cc2OC)n1`, the Ki worked out at 630 nM.

`CCCN(CCC)c1nc(C)nc(C(=O)c2c(C)cc(C)cc2C)c1C`: the Ki amounted to 58 nM.

On to `CCCN(CC1CC1)c1nc(C)nc(C(=O)c2c(OC)cc(OC)cc2OC)c1C`, for which the Ki stood at 38 nM.

For the compound `CCCN(CC1CC1)c1nc(C)nc(C(=O)c2c(C)c(C)c(C)c(C)c2C)c1C`, the Ki is 5100 nM.

With `C=CCc1c(C(=O)c2c(C)cc(C)cc2C)nc(C)nc1N(CCC)CC1CC1`, the Ki worked out at 31 nM.

With `CCCN(CC1CC1)c1nc(C)nc(C(=O)c2c(CC)cc(CC)cc2CC)c1C`, the inhibition constant (Ki) amounted to 13 nM.

For `Cc1cc(C)c(C(=O)c2nc(C)nc(N3CCOCC3)c2C)c(C)c1`, the Ki is more than 10000 nM.

Take `CCCN(CC1CC1)c1nc(C)nc(C(=O)c2ccccc2C)c1C`: the Ki amounted to 810 nM.

`CCN(c1ccccc1)c1nc(C)nc(C(=O)c2c(C)cc(C)cc2C)c1C`: the Ki amounted to 470 nM.

As to `CCCN(CC1CC1)c1nc(C)nc(C(=O)c2c(C)cc(C)cc2C)c1CC`, the inhibition constant (Ki) worked out at 55 nM.

In the case of `COC[C@@H]1CCCN1c1nc(C)nc(C(=O)c2c(C)cc(C)cc2C)c1C`, the Ki is 380 nM.

As for `C=CCN(CC=C)c1nc(C)nc(C(=O)c2c(C)cc(C)cc2C)c1C`, the Ki turned out to be 38 nM.

Regarding `CCCN(CC1CC1)c1cc(C(=O)c2c(OC)cc(OC)cc2OC)nc(C)n1`, the Ki came to 1100 nM.

Take `C=C(c1nc(C)nc(N(CCC)CC2CC2)c1C)c1c(OC)cc(OC)cc1OC`: the Ki is 560 nM.

On to `CCCN(CC1CC1)c1nc(C)nc(C(O)c2c(CC)cc(CC)cc2CC)c1C` (centres undefined), for which the Ki amounted to 360 nM.

On to `CCCN(CC1CC1)c1nc(C)nc(Cc2c(OC)cc(OC)cc2OC)c1C`, for which the Ki turned out to be 26 nM.

Take `CCCN(CC1CC1)c1nc(C)nc(C(O)c2c(C)cc(C)cc2C)c1C` (centres undefined): the Ki was 79 nM.

With `CCCN(CC1CC1)c1nc(C)nc(C(C)(C)c2c(OC)cc(OC)cc2OC)c1C`, the Ki is more than 10000 nM.

Regarding `CCCN(CC1CC1)c1cc(C(=O)c2c(C)cc(C)cc2C)nc(C)n1`, the Ki worked out at 200 nM.

Regarding `CCCN(CC1CC1)c1nc(C)nc(C(=O)c2ccc(OC)cc2OC)c1C`, the inhibition constant (Ki) is 810 nM.

On to `CCCN(CCO)c1nc(C)nc(C(=O)c2c(C)cc(C)cc2C)c1C`, for which the Ki was found to be 540 nM.

In the case of `CCCN(CC1CC1)c1nc(C)nc(Nc2c(Cl)cc(Cl)cc2Cl)c1Cl`, the Ki turned out to be 2.7 nM.
